Test results published in ChEMBL document CHEMBL1122104, “Ring contraction of oleandrose on the macrolide antibiotic oleandomycin with [(Methoxycarbonyl)sulfamoyl]triethylammonium hydroxide inner salt” (1982).

Tests used:
[1] = test system: Pasteurella multocida; assay: In vitro antibacterial activity against Pasteurella multocida (59A0001), and minimum inhibitory concentration was determined; type: functional
Outline: (§1)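 Broth dilution MIC determination, done per a previously described procedure. Each value is the mean of two determinations.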

[2] = test system: Neisseria sicca; assay: In vitro antibacterial activity against Neisseria sicca (66C000), and minimum inhibitory concentration was determined
[3] = test system: Escherichia coli; assay: In vitro antibacterial activity against Escherichia coli (51A470), and minimum inhibitory concentration was determined; type: functional; outline: as §1
[4] = test system: Staphylococcus aureus; assay: In vitro antibacterial activity against Staphylococcus aureus (01A005), and minimum inhibitory concentration was determined; type: functional; outline: as §1
[5] = test system: Streptococcus pyogenes; assay: In vitro antibacterial activity against Streptococcus pyogenes (02C203), and minimum inhibitory concentration was determined; type: functional; outline: as §1
[6] = test system: Staphylococcus aureus; assay: In vitro antibacterial activity against Staphylococcus aureus (01A052), and minimum inhibitory concentration was determined; type: functional; outline: as §1
[7] = test system: Streptococcus pneumoniae; assay: In vitro antibacterial activity against Streptococcus pneumoniae (02J012), and minimum inhibitory concentration was determined; type: functional; outline: as §1
[8] = test system: Staphylococcus aureus; assay: In vitro for antibacterial activity against Staphylococcus aureus (01A400), and minimum inhibitory concentration was determined; type: functional; outline: as §1
[9] = test system: Bacillus subtilis; assay: In vitro antibacterial activity against Bacillis subtilis (06A001), and minimum inhibitory concentration was determined; type: functional; outline: as §1
[10] = test system: Escherichia coli; assay: In vitro antibacterial activity against Escherichia coli (51A125), and minimum inhibitory concentration was determined; type: functional; outline: as §1
[11] = test system: Enterococcus faecalis; assay: In vitro antibacterial activity against Streptococcus faecalis (02A006), and minimum inhibitory concentration was determined; type: functional; outline: as §1
[12] = test system: Staphylococcus aureus; assay: In vitro for antibacterial activity against Staphylococcus aureus (01A111), and minimum inhibitory concentration was determined; type: functional; outline: as §1
[13] = test system: Neisseria sicca; assay: In vitro antibacterial activity against Neisseria sicca (66C000), and minimum inhibitory concentration was determined; type: functional; outline: as §1
[14] = test system: Escherichia coli; assay: In vitro antibacterial activity against Escherichia coli (51A125), and minimum inhibitory concentration was determined

C=CC1O[C@@H](O[C@@H]2C(C)C(=O)O[C@H](C)[C@H](C)C(OC(C)=O)C(C)C(=O)[C@]3(CO3)C[C@H](C)[C@H](OC3OC(C)CC(N(C)C)[C@H]3O)[C@H]2C)C[C@@H]1OC (some centres undefined)
MIC [1]: 50
MIC [2]: 6.25
MIC [3]: 50
MIC [4]: 3.12
MIC [5]: 0.39
MIC [6]: 6.25
MIC [7]: <0.01
MIC [8]: 25
MIC [9]: 1.56
MIC [10]: >800
MIC [11]: 12.5
MIC [12]: 0.78

COC1CC(O[C@@H]2C(C)C(=O)O[C@H](C)[C@H](C)C(OC(C)=O)C(C)C(=O)[C@]3(CO3)C[C@H](C)[C@H](OC3OC(C)CC(N(C)C)[C@H]3O)[C@H]2C)OC(C)[C@@H]1O (some centres undefined)
MIC [1]: 6.25
MIC [3]: 6.25
MIC [13]: 1.56
MIC [14]: 400
MIC [4]: 0.39
MIC [5]: 0.1
MIC [6]: 0.39
MIC [7]: <0.01
MIC [8]: 1.56
MIC [9]: 0.78
MIC [11]: 1.56
MIC [12]: 0.78
